From ChEMBL document CHEMBL4004826, “Discovery of 1-(3-(benzyloxy)pyridin-2-yl)-3-(2-(piperazin-1-yl)ethyl)urea: A new modulator for amyloid beta-induced mitochondrial dysfunction” (Eur J Med Chem, 2017)

Legend:
[1] = Cytotoxicity against mouse Neuro2a cells assessed as cell viability at 10 uM after 72 hrs by MTT assay relative to control; format: cell-based, N2a; details: read-out: Activity
In short: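 Neuro-2a cells grown in EMEM with 10% FBS and penicillin/streptomycin. A 10 mM DMSO stock was diluted 3-fold over 10 doses in DMSO, and 2000 cells were added per well. Incubated 72 h at 37 °C, 5% CO2. MTT added for 4 h, then solubilization/stop solution for 1 h. Absorbance read at 590 nm. Viability is from color intensity, with IC50 fitted to a sigmoidal dose-response curve.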

N2a [2] = assay: Inhibition of reactive oxygen species production in mouse Neuro2a cells assessed as decrease in H2O2 levels after 6 hrs by ROS-Glo luminescence assay; format: functional, cell-based
In short: (§1)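 Neuro-2a cells, 2000 per well, given compounds from 10-dose 3-fold serial dilutions of 10 mM DMSO stocks. H2O2 substrate added immediately, then 6 h at 37 °C, 5% CO2. ROS-Glo detection reagent added for 20 min at RT, then luminescence read. H2O2 expressed as fold of untreated, with IC50 fitted from the dose series.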

N2a [3] = assay: Cytotoxicity against mouse Neuro2a cells assessed as cell viability after 72 hrs by MTT assay; format: ADME, cell-based
[4] = target: Peptidyl-prolyl cis-trans isomerase F, mitochondrial (Mus musculus) (UniProt Q99KR7); assay: (§2) Inhibition of Cyclophilin D in mouse HT22 cells assessed as neuroprotective activity against amyloid beta (1 to 42) induced impairment of ATP production by measuring assessed as recovery of ATP production at 5 uM pretreated for 10 mins followed by amyloid beta (1 to 42) stimulation measured after 7 hrs by luciferase based assay relative to control; format: cell-based; set-up: scale not given: the % may be the effect or the level left
In short: (§3)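 HT-22 cells, 10,000 per well, seeded one day before. Cells pretreated 10 min at 37 °C with compound, then Aβ1-42 added, and incubated 7 h. Cells were washed, lysed in 1% Triton X-100/TBST, and equal protein amounts (BCA) assayed for ATP by luciferase. Recovery was calculated against the Aβ-treated vehicle control. ATP viability comes from samples without Aβ.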

N2a [5] = assay: Induction of reactive oxygen species production in mouse Neuro2a cells assessed as H2O2 level at 10 uM after 6 hrs by ROS-Glo luminescence assay relative to control; format: cell-based; in short: as §1
[6] = target: Peptidyl-prolyl cis-trans isomerase F, mitochondrial (Mus musculus) (UniProt Q99KR7); assay: Inhibition of cyclophilin D in mouse HT22 cells assessed as reduction in amyloid beta (1 to 42) induced mitochondrial permeability transition pore opening by measuring increase in green to red fluorescence ratio at 5 uM pretreated for 10 mins followed by amyloid beta (1 to 42) stimulation measured at 1 hr interval for 3 hrs by JC-1 dye based fluorescence assay relative to control; format: cell-based; set-up: scale not given: the % may be the effect or the level left
In short: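 HT-22 cells, 30,000 per well, loaded with JC-1 at 7.5 µM final in phenol red-free Opti-MEM for 1 h 15 min at 37 °C, then PBS-washed. Compound at 5 µM for 10 min at 37 °C, then Aβ1-42 (5 µM solution) added. Red (ex/em 530/580 nm) and green (485/530 nm) fluorescence read hourly for 3 h. Green/red ratio normalized to the Aβ-alone control as 100%.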

[7] = target: Peptidyl-prolyl cis-trans isomerase F, mitochondrial (Mus musculus) (UniProt Q99KR7); assay: as §2, with “cell viability” for “assessed as recovery of ATP production”, “5” for “5 uM”; in short: as §3
[8] = Effective permeability of the compound at pH 7.4 at 50 uM after 4 hrs by PAMPA; format: physicochemical; details: read-out: Peff
In short: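 BBB-PAMPA (double-sink) setup. 10 mM DMSO stocks were diluted to 50 µM in buffer pH 7.4 as the donor, with brain sink buffer as the acceptor. Incubated 4 h at 26 °C. Donor, acceptor and reference concentrations measured by UV (230–498 nm), and Pe calculated on a double-sink basis.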

[9] = target: Peptidyl-prolyl cis-trans isomerase F, mitochondrial (Mus musculus) (UniProt Q99KR7); assay: Inhibition of Cyclophilin D in mouse HT22 cells assessed as reduction in amyloid beta (1 to 42) induced decrease in cell viability at 5 uM after 24 hrs by MTT assay relative to control; format: cell-based
In short: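 HT-22 cells, 5000 per well, pretreated 10 min with compound, then Aβ1-42 added and incubated 24 h at 37 °C. MTT added for 2 h, then acidified Triton/isopropanol solubilization, and absorbance read at 570 nm. Percent inhibition calculated relative to vehicle control with Aβ.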

[10] = target: Peptidyl-prolyl cis-trans isomerase F, mitochondrial (Mus musculus) (UniProt Q99KR7); assay: Inhibition of Cyclophilin D in mouse HT22 cells assessed as reduction in amyloid beta (1 to 42) induced reactive oxygen species production at 5 uM after 6 hrs by CMH2DCFDA dye based fluorescence assay relative to control; format: cell-based
In short: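 HT-22 cells, 10,000 per well, treated with compound plus Aβ1-42 in Opti-MEM for 6 h. Cells loaded with CM-H2DCFDA (diluted from 1 mM stock) in HBSS for 30 min at 37 °C, then Hoechst added. Total fluorescence intensity per well taken from high-content imaging. Inhibition expressed as percent of the Aβ-induced signal increase.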

[11] = Cytotoxicity against mouse HT22 cells assessed as cell viability at 5 uM after 24 hrs by MTT assay relative to control; format: cell-based, HT-22; details: read-out: Activity
In short: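 HT-22 cells, 5000 per well, seeded one day before the assay. Compound solution added, then cells incubated 24 h at 37 °C. MTT added for 2 h at 37 °C. Formazan dissolved in 10% Triton X-100 in isopropanol with 0.1 M HCl for 1 h at room temperature, then absorbance read. Viability relative to vehicle control, without Aβ.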

[12] = target: Voltage-gated inwardly rectifying potassium channel KCNH2 (Homo sapiens, UniProt Q12809); assay: Displacement of [3H]-Astemizole from human ERG expressed in HEK293 cell membranes measured after 1 hr by microbeta counting method
In short: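 Radioligand binding to membranes (2.5 µg) from HEK-293 cells expressing hERG. Buffer was 50 mM Hepes pH 7.4 with 60 mM KCl, 0.1% BSA and 4 nM [3H]astemizole, incubated 1 h at RT. Samples filtered through PEI-soaked filtermat. Non-specific binding defined with 0.1 µM astemizole. Used 5–6 test concentrations in duplicate, with isotherms from two assays.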

Sequence of Peptidyl-prolyl cis-trans isomerase F, mitochondrial (Mus musculus) (Q99KR7 whole entry): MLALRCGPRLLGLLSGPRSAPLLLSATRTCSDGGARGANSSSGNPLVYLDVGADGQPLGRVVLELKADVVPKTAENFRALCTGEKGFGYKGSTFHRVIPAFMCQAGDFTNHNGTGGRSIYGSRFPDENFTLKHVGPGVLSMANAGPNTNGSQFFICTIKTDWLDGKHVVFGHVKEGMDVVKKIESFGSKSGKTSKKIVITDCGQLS
Sequence of Voltage-gated inwardly rectifying potassium channel KCNH2 (Q12809 whole entry): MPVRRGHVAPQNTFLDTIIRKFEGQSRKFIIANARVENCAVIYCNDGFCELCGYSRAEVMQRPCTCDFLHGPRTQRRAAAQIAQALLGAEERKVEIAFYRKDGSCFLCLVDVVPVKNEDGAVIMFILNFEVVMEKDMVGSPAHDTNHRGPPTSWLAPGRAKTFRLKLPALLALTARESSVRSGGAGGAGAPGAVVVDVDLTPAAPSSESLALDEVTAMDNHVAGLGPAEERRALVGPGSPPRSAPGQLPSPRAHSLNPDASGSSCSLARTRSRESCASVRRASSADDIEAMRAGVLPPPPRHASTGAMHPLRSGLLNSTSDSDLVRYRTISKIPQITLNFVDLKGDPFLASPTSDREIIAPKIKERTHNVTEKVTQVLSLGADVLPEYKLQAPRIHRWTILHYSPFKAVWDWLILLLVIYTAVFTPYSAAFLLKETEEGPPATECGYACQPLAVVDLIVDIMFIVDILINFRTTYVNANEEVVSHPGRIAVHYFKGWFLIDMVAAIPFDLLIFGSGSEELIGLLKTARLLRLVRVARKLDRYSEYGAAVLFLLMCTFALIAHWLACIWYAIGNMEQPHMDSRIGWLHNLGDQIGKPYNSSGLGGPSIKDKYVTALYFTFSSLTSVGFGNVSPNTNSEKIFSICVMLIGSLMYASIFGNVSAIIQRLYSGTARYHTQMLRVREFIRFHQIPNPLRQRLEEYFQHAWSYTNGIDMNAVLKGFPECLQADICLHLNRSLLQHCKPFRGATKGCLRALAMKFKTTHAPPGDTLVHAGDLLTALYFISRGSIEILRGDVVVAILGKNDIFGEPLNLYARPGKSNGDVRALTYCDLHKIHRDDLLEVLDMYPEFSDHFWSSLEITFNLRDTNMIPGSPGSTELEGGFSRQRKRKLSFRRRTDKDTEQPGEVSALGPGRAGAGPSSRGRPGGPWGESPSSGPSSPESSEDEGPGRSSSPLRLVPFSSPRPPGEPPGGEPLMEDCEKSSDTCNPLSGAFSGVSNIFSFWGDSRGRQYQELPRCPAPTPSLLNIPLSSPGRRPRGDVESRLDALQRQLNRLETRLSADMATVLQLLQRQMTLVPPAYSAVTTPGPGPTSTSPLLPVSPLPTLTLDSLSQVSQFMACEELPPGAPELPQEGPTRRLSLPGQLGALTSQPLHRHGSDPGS

For O=C(Nc1ncccc1OCc1ccc(F)cc1)NC1CCCCCC1, the viability at 72 h, 10 µM [1] was 93.2%, the IC50 (N2a [2]) was > 10 µM and the IC50 (N2a [3]) was > 10 µM. For the same compound, the Activity [4] was 40%, the “fold change (FC)” value (N2a [5]) was 0.91 and the Activity [6] was 28%. For the same compound, the Activity [7] was 99%.

With O=C(Nc1ncccc1OCc1ccc(Cl)cc1)NC1CCCCCC1 the viability at 72 h, 10 µM [1] was 85.2%, the IC50 (N2a [2]) was > 10 µM and the IC50 (N2a [3]) was > 10 µM. The Activity [4] was 47%, the “fold change (FC)” value (N2a [5]) was 1.15 and the Activity [6] was 19%. The Activity [7] was 105%.

For CC(C)(C)NC(=O)Nc1ncccc1OCc1ccc(Cl)cc1, the viability at 72 h, 10 µM [1] was 93.1%, the IC50 (N2a [2]) was > 10 µM and the IC50 (N2a [3]) was > 10 µM. The Activity [4] was 13%, the “fold change (FC)” value (N2a [5]) was 0.91 and the Activity [6] was 35%. It also gave an Activity [7] of 104%.

Cn1c(=O)c2[nH]cnc2n(C)c1=O.O [THEOPHYLLINE] gave a Papp at 4 h, 50 µM [8] of 0.29 ×10⁻⁶ cm/s.

Work on CC(C)(C)CC(C)(C)NC(=O)Nc1ncccc1OCc1cccc(Cl)c1 yielded an Activity [6] of 50%.

O=C(NCCN1CCNCC1)Nc1ncccc1OCc1cccc(Cl)c1 gave an Activity [6] of 48%.

Compound NC(=O)CN1CCCC1=O has an inhibition [9] of 29%, an Activity [4] of 127% and an inhibition [10] of 129%. The Activity [7] was 88% and the viability at 24 h, 5 µM [11] was 132%.

O=C(NCCCl)Nc1ncccc1OCc1ccc(Cl)cc1 gave an Activity [6] of 131%.

CC(C)(C)NC(=O)Nc1ncccc1OCc1ccc(F)cc1 showed an Activity [6] of 49%.

CCNC(=O)Nc1ncccc1OCc1ccccc1Cl gave an Activity [6] of 49%.

Compound O=C(NCCCl)Nc1ncccc1OCc1cccc(Cl)c1 has an Activity [6] of 73%.

With CC(C)(C)NC(=O)Nc1ncccc1OCc1cccc(Cl)c1 the Activity [6] was 176%.

With O=C(NCCN1CCNCC1)Nc1ncccc1OCc1ccccc1 the inhibition [9] was 81%, the viability at 72 h, 10 µM [1] was 102% and the IC50 (N2a [2]) was > 10 µM. The IC50 (N2a [3]) was > 10 µM, the Activity [4] was 87% and the “fold change (FC)” value (N2a [5]) was 0.97. It also gave an Activity [6] of 16%, an inhibition [10] of 97% and an Activity [7] of 78%. The Papp at 4 h, 50 µM [8] was 20.6 ×10⁻⁶ cm/s, the viability at 24 h, 5 µM [11] was 133% and the IC50 [12] was > 28.7 µM.

In the case of CN[C@@H]1C[C@H]2O[C@@](C)([C@@H]1OC)n1c3ccccc3c3c4c(c5c6ccccc6n2c5c31)C(=O)NC4 [STAUROSPORINE], the viability at 72 h, 10 µM [1] is reported as 1.3%.

For O=C(Nc1ncccc1OCc1ccccc1)NC1CCCCCC1, the Activity [6] was 130%.

Work on O=C(Nc1ncccc1OCc1ccccc1Cl)NC1CCCCCC1 yielded an Activity [6] of 41%.

O=C(NCCCl)Nc1ncccc1OCc1ccc(F)cc1 gave an Activity [6] of 64%.

With CCNC(=O)Nc1ncccc1OCc1cccc(F)c1 the viability at 72 h, 10 µM [1] was 96.6%, the IC50 (N2a [2]) was > 10 µM and the IC50 (N2a [3]) was > 10 µM. For the same compound, the Activity [4] was 41%, the “fold change (FC)” value (N2a [5]) was 1.14 and the Activity [6] was 14%. It also gave an Activity [7] of 102%.

Compound O=C(NCCCl)Nc1ncccc1OCc1ccccc1Cl has an Activity [6] of 41%.

With CC1=CC(=O)c2ccccc2C1=O [MENADIONE] the IC50 (N2a [2]) was 2.69 µM and the “fold change (FC)” value (N2a [5]) was 6.94.

In the case of CC(C)(C)CC(C)(C)NC(=O)Nc1ncccc1OCc1cccc(F)c1, the viability at 72 h, 10 µM [1] is reported as 101%, the IC50 (N2a [2]) is reported as > 10 µM and the IC50 (N2a [3]) is reported as > 10 µM. For the same compound, the Activity [4] was -140%, the “fold change (FC)” value (N2a [5]) was 1.02 and the Activity [6] was 31%. For the same compound, the Activity [7] was 30%.

CCNC(=O)Nc1ncccc1OCc1ccc(F)cc1 gave an Activity [6] of 127%.

Work on CC(C)(C)CC(C)(C)NC(=O)Nc1ncccc1OCc1ccccc1Cl yielded an Activity [6] of 21%.

Work on CC(=O)[C@H]1CC[C@H]2[C@@H]3CCC4=CC(=O)CC[C@]4(C)[C@H]3CC[C@]12C [PROGESTERONE] yielded a Papp at 4 h, 50 µM [8] of 48.8 ×10⁻⁶ cm/s.

For O=C(Nc1ncccc1OCc1cccc(F)c1)NC1CCCCCC1, the Activity [6] was 91%.

Compound O=C(Nc1ncccc1OCc1cccc(Cl)c1)NC1CCCCCC1 has an Activity [6] of 46%.

Work on CCNC(=O)Nc1ncccc1OCc1ccc(Cl)cc1 yielded an Activity [6] of 94%.

In the case of CC(C)(C)NC(=O)Nc1ncccc1OCc1cccc(F)c1, the viability at 72 h, 10 µM [1] is reported as 95.8%, the IC50 (N2a [2]) is reported as > 10 µM and the IC50 (N2a [3]) is reported as > 10 µM. The Activity [4] was 45%, the “fold change (FC)” value (N2a [5]) was 0.94 and the Activity [6] was 44%. It also gave an Activity [7] of 129%.

For O=C(NCCCl)Nc1ncccc1OCc1ccccc1, the Activity [6] was 169%.

For CC(C)(C)NC(=O)Nc1ncccc1OCc1ccccc1, the inhibition [9] was 11%, the viability at 72 h, 10 µM [1] was 106% and the IC50 (N2a [2]) was > 10 µM. The IC50 (N2a [3]) was > 10 µM, the Activity [4] was 72% and the “fold change (FC)” value (N2a [5]) was 0.92. The Activity [6] was 23%, the inhibition [10] was 95% and the Activity [7] was 103%. For the same compound, the Papp at 4 h, 50 µM [8] was 45.1 ×10⁻⁶ cm/s and the viability at 24 h, 5 µM [11] was 92%.
